Results taken from ChEMBL document CHEMBL4354828, “Discovery of Taniborbactam (VNRX-5133): A Broad-Spectrum Serine- and Metallo-β-lactamase Inhibitor for Carbapenem-Resistant Bacterial Infections” (J Med Chem, 2020).
Values after ≈ are worked out from the molar mass of the structure shown.

Tests used:
[1] = Inhibition of bacterial CMY-2 using nitrocefin as substrate preincubated for 15 mins followed by susbtrate addition and measured after 10 mins by spectrophotometric method; parameters: species or system Bacteria
[2] = Inhibition of bacterial OXA-1 using nitrocefin as substrate preincubated for 15 mins followed by susbtrate addition and measured after 10 mins by spectrophotometric method; parameters: species or system Bacteria
[3] = test system: Klebsiella pneumoniae ATCC BAA-1705; assay: Inhibition of KPC-2 in Klebsiella pneumoniae ATCC BAA 1705 assessed as piperacillin antibacterial activity at 16 ug/ml after 16 to 20 hrs by CLSI-based microbroth dilution method (Rvb > […] ug/ml)
Pseudomonas aeruginosa [4] = assay: Inhibition of KPC-2/PDC-42 in Pseudomonas aeruginosa CDC-0356 assessed as piperacillin antibacterial activity at 16 ug/ml after 16 to 20 hrs by CLSI-based microbroth dilution method (Rvb > […] ug/ml)
Klebsiella pneumoniae [5] = assay: Inhibition of KPC-2/SHV12/TEM-1 in Klebsiella pneumoniae CDC-0361 assessed as cefepime antibacterial activity at 8 ug/ml after 16 to 20 hrs by CLSI-based microbroth dilution method (reference value: […] ug/ml)
[6] = test system: Klebsiella pneumoniae ATCC BAA-1705; assay: Inhibition of KPC-2 in Klebsiella pneumoniae ATCC BAA 1705 assessed as meropenem antibacterial activity at 4 ug/ml after 16 to 20 hrs by CLSI-based microbroth dilution method (reference value: […] ug/ml)
Escherichia coli [7] = assay: Inhibition of NDM-1/CMY-6/OXA-1 in Escherichia coli CDC-0055 assessed as meropenem antibacterial activity at 4 ug/ml after 16 to 20 hrs by CLSI-based microbroth dilution method (reference value: […] ug/ml)
Klebsiella pneumoniae [8] = assay: Inhibition of KPC-2/SHV12/TEM-1 in Klebsiella pneumoniae CDC-0361 assessed as meropenem antibacterial activity at 4 ug/ml after 16 to 20 hrs by CLSI-based microbroth dilution method (reference value: […] ug/ml)
Escherichia coli [9] = assay: Inhibition of VIM-1/VIM-2/VIM-4/NDM-1 in Escherichia coli assessed as cefepime antibacterial activity at 4 ug/ml after 16 to 20 hrs by CLSI-based microbroth dilution method
In short: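 Panel of 14 clinical isolates expressing class B VIM- or NDM-type MBLs: E. coli (4), E. cloacae (2), K. pneumoniae (4), P. aeruginosa (1), A. baumannii (3).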

Klebsiella pneumoniae [10] = assay: Inhibition of VIM-1/VIM-2/VIM-4/NDM-1 in Klebsiella pneumoniae assessed as cefepime antibacterial activity at 4 ug/ml after 16 to 20 hrs by CLSI-based microbroth dilution method
Pseudomonas aeruginosa [11] = assay: Inhibition of VIM in Pseudomonas aeruginosa CDC-0457 assessed as cefepime antibacterial activity at 8 ug/ml after 16 to 20 hrs by CLSI-based microbroth dilution method
[12] = Inhibition of bacterial KPC-2 using imipenem as substrate preincubated for 15 mins followed by susbtrate addition and measured after 10 mins by spectrophotometric method; parameters: species or system Bacteria
Klebsiella pneumoniae [13] = assay: Inhibition of OXA-48 in Klebsiella pneumoniae assessed as meropenem antibacterial activity at 4 ug/ml after 16 to 20 hrs by CLSI-based microbroth dilution method (Rvb >= […] ug/ml)
[14] = Inhibition of bacterial SHV-5 using cefotaxime as substrate preincubated for 15 mins followed by susbtrate addition and measured after 10 mins by spectrophotometric method; parameters: species or system Bacteria
Enterobacter cloacae [15] = assay: Inhibition of TEM/CTX-M/SHV/Cephalosporinase in Enterobacter cloacae CH23 assessed as cefepime antibacterial activity at 4 ug/ml after 16 to 20 hrs by CLSI-based microbroth dilution method (Rvb > […] ug/ml)
Klebsiella pneumoniae [16] = assay: Inhibition of TEM/CTX-M/SHV in Klebsiella pneumoniae 9032 assessed as cefepime antibacterial activity at 4 ug/ml after 16 to 20 hrs by CLSI-based microbroth dilution method (reference value: […] ug/ml)
Klebsiella pneumoniae [17] = assay: Inhibition of KPC/Cephalosporinase in Klebsiella pneumoniae 664-1 assessed as cefepime antibacterial activity at 4 ug/ml after 16 to 20 hrs by CLSI-based microbroth dilution method (Rvb > […] ug/ml)
Escherichia coli [18] = assay: Effect on growth of wild type Escherichia coli ATCC 25922 after 16 to 20 hrs by CLSI-based microbroth dilution method; type: organism-based; details: in vitro
Enterobacter cloacae [19] = assay: Effect on growth of Enterobacter cloacae 144200 expressing p99 AmpC after 16 to 20 hrs by CLSI-based microbroth dilution method; type: organism-based; details: in vivo
Klebsiella aerogenes = assay: Effect on growth of Enterobacter aerogenes 188548 expressing AmpC after 16 to 20 hrs by CLSI-based microbroth dilution method; type: organism-based; details: in vivo
Pseudomonas aeruginosa [20] = assay: Effect on growth of wild type Pseudomonas aeruginosa 27853 after 16 to 20 hrs by CLSI-based microbroth dilution method; type: organism-based
Pseudomonas aeruginosa [21] = assay: Effect on growth of Pseudomonas aeruginosa Ps296 AmpC/VIM-2/TEM-1 after 16 to 20 hrs by CLSI-based microbroth dilution method; type: organism-based; details: in vivo
[22] = Cytotoxicity against human MRC5 cells assessed as growth inhibition at 256 ug/ml relative to control; type: cell-based; details: read-out: Activity
[23] = Cytotoxicity against mouse 3T3 cells assessed as growth inhibition at 256 ug/ml relative to control; type: cell-based; details: NIH3T3 cells, read-out: Activity
Cathepsin G = Cathepsin G (Homo sapiens, UniProt P08311); assay: Inhibition of human cathepsin G at 100 uM
Cathepsin G, sequence (P08311 whole entry): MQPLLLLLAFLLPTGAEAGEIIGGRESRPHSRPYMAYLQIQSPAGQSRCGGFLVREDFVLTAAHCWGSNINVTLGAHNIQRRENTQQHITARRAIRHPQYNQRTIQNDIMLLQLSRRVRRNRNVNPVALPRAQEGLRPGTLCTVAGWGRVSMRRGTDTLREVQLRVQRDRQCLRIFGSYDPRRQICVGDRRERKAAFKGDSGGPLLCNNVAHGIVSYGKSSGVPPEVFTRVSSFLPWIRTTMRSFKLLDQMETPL

Trypsin = Trypsin (Homo sapiens, UniProt P07477+P07478+P35030); assay: Inhibition of human trypsin at 100 uM; type: protein assay
Interstitial collagenase = Interstitial collagenase (Homo sapiens, UniProt P03956); assay: Inhibition of human MMP1 at 100 uM
Interstitial collagenase, sequence (P03956 whole entry): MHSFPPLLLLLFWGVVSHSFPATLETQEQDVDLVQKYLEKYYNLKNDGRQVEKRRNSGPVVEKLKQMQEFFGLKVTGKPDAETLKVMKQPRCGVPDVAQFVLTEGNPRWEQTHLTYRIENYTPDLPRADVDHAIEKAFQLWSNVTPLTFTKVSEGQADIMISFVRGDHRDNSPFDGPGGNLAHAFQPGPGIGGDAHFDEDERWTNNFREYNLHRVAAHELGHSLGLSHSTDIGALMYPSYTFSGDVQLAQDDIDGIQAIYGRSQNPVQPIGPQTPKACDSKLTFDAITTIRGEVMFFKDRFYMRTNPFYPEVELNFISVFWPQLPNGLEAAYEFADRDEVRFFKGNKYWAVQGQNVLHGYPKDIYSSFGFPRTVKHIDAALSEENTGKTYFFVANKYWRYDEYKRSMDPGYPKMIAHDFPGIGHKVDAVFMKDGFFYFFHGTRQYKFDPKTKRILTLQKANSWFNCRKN

[24] = target: 72 kDa type IV collagenase (Homo sapiens, UniProt P08253); assay: Inhibition of human MMP2 at 100 uM
72 kDa type IV collagenase, sequence (P08253 whole entry): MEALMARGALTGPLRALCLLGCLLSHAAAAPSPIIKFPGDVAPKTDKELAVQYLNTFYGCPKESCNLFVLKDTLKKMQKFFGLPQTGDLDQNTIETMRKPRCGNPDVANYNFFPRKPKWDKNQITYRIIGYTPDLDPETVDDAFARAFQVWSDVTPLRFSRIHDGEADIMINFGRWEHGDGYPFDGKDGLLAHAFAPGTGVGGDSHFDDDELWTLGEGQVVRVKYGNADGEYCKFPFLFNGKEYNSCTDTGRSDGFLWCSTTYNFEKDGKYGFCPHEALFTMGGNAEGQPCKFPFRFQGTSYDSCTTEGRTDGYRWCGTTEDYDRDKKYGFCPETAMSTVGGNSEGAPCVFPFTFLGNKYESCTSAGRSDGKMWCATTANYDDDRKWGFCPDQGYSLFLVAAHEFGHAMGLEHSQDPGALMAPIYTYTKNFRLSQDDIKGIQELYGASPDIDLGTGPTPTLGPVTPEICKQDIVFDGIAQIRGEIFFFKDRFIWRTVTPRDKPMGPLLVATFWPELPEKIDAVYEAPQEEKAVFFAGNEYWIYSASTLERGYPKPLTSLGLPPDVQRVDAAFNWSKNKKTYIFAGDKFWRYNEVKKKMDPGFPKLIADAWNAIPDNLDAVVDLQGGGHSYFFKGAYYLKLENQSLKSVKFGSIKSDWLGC

Stromelysin-1 = Stromelysin-1 (Homo sapiens, UniProt P08254); assay: Inhibition of human MMP3 at 100 uM
Stromelysin-1, sequence (P08254 whole entry): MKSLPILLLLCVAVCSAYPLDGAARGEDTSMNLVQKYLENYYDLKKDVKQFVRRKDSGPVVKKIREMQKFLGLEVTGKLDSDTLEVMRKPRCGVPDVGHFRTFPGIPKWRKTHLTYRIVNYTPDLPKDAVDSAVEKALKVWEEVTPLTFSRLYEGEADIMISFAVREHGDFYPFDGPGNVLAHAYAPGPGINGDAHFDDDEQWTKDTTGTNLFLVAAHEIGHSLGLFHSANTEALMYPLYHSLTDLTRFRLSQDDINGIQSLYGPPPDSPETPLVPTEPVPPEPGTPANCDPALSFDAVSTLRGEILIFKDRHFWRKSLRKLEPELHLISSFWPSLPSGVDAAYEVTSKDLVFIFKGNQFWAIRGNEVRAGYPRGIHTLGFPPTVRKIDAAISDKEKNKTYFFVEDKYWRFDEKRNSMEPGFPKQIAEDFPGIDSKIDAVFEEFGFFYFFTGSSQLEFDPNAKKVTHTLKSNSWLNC

Cytochrome P450 1A2 = Cytochrome P450 1A2 (Homo sapiens, UniProt P05177); assay: Inhibition of human CYP1A2 at 100 uM; type: ADME
Cytochrome P450 1A2, sequence (P05177 whole entry): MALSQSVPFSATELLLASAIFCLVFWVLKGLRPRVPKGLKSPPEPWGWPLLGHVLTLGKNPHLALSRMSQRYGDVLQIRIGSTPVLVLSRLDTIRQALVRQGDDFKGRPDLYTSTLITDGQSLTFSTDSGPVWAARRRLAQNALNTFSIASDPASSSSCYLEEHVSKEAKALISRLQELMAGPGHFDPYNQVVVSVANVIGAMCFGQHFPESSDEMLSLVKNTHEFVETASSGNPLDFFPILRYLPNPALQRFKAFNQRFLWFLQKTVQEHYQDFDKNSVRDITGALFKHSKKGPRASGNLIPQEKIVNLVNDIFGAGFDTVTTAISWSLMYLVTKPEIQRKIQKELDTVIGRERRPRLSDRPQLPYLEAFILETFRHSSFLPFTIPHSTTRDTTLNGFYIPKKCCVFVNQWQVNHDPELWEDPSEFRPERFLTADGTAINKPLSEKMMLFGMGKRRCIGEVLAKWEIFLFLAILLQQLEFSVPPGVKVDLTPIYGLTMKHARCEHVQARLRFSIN

Cytochrome P450 2D6 = Cytochrome P450 2D6 (Homo sapiens, UniProt P10635); assay: Inhibition of human CYP2D6 at 100 uM; type: ADME
Cytochrome P450 2D6, sequence (P10635 whole entry): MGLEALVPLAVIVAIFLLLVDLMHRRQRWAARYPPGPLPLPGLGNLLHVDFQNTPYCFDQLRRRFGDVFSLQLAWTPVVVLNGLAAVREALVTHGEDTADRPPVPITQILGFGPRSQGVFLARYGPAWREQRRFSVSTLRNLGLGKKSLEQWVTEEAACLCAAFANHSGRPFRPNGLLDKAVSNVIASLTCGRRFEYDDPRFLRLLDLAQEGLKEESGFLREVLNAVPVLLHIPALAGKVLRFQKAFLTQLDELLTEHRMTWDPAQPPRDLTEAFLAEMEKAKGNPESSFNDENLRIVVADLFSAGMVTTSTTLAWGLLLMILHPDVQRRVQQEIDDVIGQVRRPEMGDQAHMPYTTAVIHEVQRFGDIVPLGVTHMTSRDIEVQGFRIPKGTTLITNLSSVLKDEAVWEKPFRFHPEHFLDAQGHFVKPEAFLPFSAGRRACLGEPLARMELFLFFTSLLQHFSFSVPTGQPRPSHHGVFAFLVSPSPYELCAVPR

Cytochrome P450 3A4 = Cytochrome P450 3A4 (Homo sapiens, UniProt P08684); assay: Inhibition of human CYP3A4 at 100 uM; type: ADME
Cytochrome P450 3A4, sequence (P08684 whole entry): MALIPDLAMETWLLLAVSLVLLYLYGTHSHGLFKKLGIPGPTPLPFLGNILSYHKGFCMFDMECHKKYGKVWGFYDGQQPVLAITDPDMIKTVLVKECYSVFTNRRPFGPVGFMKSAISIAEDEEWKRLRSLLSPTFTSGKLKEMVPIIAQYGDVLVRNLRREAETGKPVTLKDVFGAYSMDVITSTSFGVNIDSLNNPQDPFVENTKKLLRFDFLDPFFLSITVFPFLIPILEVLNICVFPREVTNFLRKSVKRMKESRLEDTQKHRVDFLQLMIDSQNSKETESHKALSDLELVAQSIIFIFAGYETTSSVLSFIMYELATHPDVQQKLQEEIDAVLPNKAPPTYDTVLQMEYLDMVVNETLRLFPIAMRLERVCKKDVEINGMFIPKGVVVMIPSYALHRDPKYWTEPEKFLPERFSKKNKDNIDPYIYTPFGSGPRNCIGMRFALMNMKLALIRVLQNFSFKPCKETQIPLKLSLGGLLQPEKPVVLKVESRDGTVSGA

[25] = target: Voltage-gated inwardly rectifying potassium channel KCNH2 (Homo sapiens, UniProt Q12809); assay: Inhibition of human ERG at 100 uM
Voltage-gated inwardly rectifying potassium channel KCNH2, sequence (Q12809 whole entry): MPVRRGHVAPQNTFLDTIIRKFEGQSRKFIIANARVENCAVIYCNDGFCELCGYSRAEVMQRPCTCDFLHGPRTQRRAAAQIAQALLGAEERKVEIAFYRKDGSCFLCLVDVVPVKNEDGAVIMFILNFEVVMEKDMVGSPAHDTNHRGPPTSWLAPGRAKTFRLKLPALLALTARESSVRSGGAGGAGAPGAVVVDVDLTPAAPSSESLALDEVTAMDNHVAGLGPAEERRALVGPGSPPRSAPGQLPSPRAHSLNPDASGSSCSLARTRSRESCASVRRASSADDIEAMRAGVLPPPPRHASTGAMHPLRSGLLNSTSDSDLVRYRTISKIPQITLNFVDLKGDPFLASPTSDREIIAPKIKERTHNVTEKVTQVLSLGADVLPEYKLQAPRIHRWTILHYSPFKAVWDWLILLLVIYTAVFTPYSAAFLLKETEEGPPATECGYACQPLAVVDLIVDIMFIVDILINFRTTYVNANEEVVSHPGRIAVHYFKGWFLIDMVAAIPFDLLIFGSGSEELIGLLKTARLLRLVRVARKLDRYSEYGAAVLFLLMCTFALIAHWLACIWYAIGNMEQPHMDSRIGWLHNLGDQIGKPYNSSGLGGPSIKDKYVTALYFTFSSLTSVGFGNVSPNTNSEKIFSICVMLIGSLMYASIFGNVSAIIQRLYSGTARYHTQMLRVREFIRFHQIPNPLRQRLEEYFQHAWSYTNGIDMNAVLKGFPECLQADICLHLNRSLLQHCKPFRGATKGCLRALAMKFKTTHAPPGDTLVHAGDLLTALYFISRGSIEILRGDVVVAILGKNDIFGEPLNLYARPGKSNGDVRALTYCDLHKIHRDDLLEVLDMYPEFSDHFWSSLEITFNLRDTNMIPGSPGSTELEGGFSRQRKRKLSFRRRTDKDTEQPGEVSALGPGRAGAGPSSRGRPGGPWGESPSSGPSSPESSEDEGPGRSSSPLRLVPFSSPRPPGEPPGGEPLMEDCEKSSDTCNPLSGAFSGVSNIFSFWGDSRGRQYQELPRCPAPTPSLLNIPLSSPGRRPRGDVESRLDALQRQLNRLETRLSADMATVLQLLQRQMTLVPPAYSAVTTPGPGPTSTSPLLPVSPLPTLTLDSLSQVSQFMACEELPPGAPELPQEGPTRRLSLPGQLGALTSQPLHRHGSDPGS

Escherichia coli [26] = assay: Antibacterial activity against Escherichia coli UNT057-1 expressing CTX-M-15 infected in C3H/Hej mouse assessed as log reduction in viable bacterial counts in kidney at 8 mg/kg, sc bid co-treated with 16 mg/kg of cefepime and measured after 7 days (reference value: 7.25 +/- 0.16); type: functional

NC(=O)[C@@H]1CC[C@@H]2CN1C(=O)N2OS(=O)(=O)O [AVIBACTAM]
IC50 [1]: 7 nM | IC50 [2]: 40 nM | MIC [3]: 4 µg/mL (≈ 15.1 µM) | MIC (Pseudomonas aeruginosa [4]): 1 µg/mL (≈ 3.77 µM) | MIC (Klebsiella pneumoniae [5]): 0.0079 µg/mL (≈ 0.0298 µM) | MIC [6]: 0.015 µg/mL (≈ 0.0566 µM) | MIC (Escherichia coli [7]): 8 µg/mL (≈ 30.2 µM) | MIC (Klebsiella pneumoniae [8]): 0.015 µg/mL (≈ 0.0566 µM) | MIC50 (Escherichia coli [9]): > 32 µg/mL | MIC90 (Escherichia coli [9]): > 32 µg/mL | MIC50 (Klebsiella pneumoniae [10]): > 32 µg/mL | MIC90 (Klebsiella pneumoniae [10]): > 32 µg/mL | MIC (Pseudomonas aeruginosa [11]): > 16 µg/mL

NCCN[C@H]1CC[C@H](CC(=O)N[C@H]2Cc3cccc(C(=O)O)c3OB2O)CC1
IC50 [12]: 30 nM | MIC (Klebsiella pneumoniae [13]): 2 µg/mL (≈ 5.14 µM) | IC50 [14]: 0.4 nM | IC50 [1]: 7 nM | IC50 [2]: 160 nM | MIC [3]: 4 µg/mL (≈ 10.3 µM) | MIC (Pseudomonas aeruginosa [4]): 1 µg/mL (≈ 2.57 µM) | MIC (Klebsiella pneumoniae [5]): 0.015 µg/mL (≈ 0.0385 µM) | MIC [6]: 0.015 µg/mL (≈ 0.0385 µM) | MIC (Escherichia coli [7]): 0.25 µg/mL (≈ 0.642 µM) | MIC (Klebsiella pneumoniae [8]): 0.015 µg/mL (≈ 0.0385 µM) | MIC (Enterobacter cloacae [15]): 0.5 µg/mL (≈ 1.28 µM) | MIC (Klebsiella pneumoniae [16]): < 0.125 µg/mL | MIC (Klebsiella pneumoniae [17]): 0.25 µg/mL (≈ 0.642 µM) | MIC50 (Escherichia coli [9]): 1 µg/mL (≈ 2.57 µM) | MIC90 (Escherichia coli [9]): 4 µg/mL (≈ 10.3 µM) | MIC50 (Klebsiella pneumoniae [10]): 1 µg/mL (≈ 2.57 µM) | MIC90 (Klebsiella pneumoniae [10]): 4 µg/mL (≈ 10.3 µM) | MIC (Escherichia coli [18]): > 128 µg/mL | MIC (Enterobacter cloacae [19]): > 128 µg/mL | MIC (Klebsiella aerogenes): > 128 µg/mL | MIC (Pseudomonas aeruginosa [20]): > 128 µg/mL | MIC (Pseudomonas aeruginosa [21]): > 128 µg/mL | inhibition at 256 ug/ml [22]: < 20% | inhibition at 256 ug/ml [23]: < 20% | inhibition (INH) (Cathepsin G): Not Active | inhibition (INH) (Trypsin): Not Active | inhibition (INH) (Interstitial collagenase): Not Active | inhibition (INH) [24]: Not Active | inhibition (INH) (Stromelysin-1): Not Active | inhibition (INH) (Cytochrome P450 1A2): Not Active | inhibition (INH) (Cytochrome P450 2D6): Not Active | inhibition (INH) (Cytochrome P450 3A4): Not Active | inhibition (INH) [25]: Not Active | Activity (Escherichia coli [26]): 4.87 log10CFU | MIC (Pseudomonas aeruginosa [11]): 0.125 µg/mL (≈ 0.321 µM)
